Assay results from publication PMC8453771 (Journal of Clinical Pharmacology, 2021).
Like-named read-outs stand apart in the source and are kept apart here. One block for each compound: values may come before it.

Columns and labels:
[1] = primary metabolites in plasma; cited from earlier work
[2] = coadministration of rifampin; cited from earlier work
[3] = format: in vivo, human
How it was run: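 Pooled noncompartmental data from 17 phase 1 studies in healthy subjects, fasted or light meal, no co-administered drugs; solution, suspension or tablet, 0.5–300 mg. Single dose: AUCinf; multiple dose: steady-state AUCtau (tau 24 h), day-1 Cmax.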

[4] = cited from earlier work
UGT1A9 [5] = settings: in vitro; cited from earlier work
UGT1A9 [6] = assay: UGT1A9 genotype analysis of ertugliflozin AUC pooled from phase 1 studies; format: in vivo, human; settings: for Predicted mean (90% CI) ertugliflozin AUC: Wild type, fasted
How it was run: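 AUC pooled from 20 phase 1 studies of fasted oral tablets in genotyped healthy subjects. Linear AUC-versus-dose model as for dose proportionality. Three UGT1A9 variants (*1b homozygous/heterozygous, -2152 heterozygous, *3 heterozygous) entered together as categorical covariates on slope, giving fold change versus wild type for all alleles.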

UGT2B7 and UGT2B4 = settings: in vitro; cited from earlier work
[7] = coadministration of mefenamic acid; PBPK modeling; cited from earlier work
[8] = 5-mg tablet, fasted state, full model bootstrap

Compound: CCOc1ccc(Cc2cc([C@]34OC[C@](CO)(O3)[C@@H](O)[C@H](O[C@@H]3O[C@H](C(=O)O)[C@@H](O)[C@H](O)[C@H]3O)[C@H]4O)ccc2Cl)cc1 [ertugliflozin‐3‐O‐β‐glucuronide]
pharmacological activity of metabolite [1]: pharmacologically inactive

Compound: ertugliflozin‐2‐O‐β‐glucuronide
pharmacological activity of metabolite [1]: pharmacologically inactive

predicted mean AUC [3, 8]: 437 ng·h/mL | predicted mean Cmax [3, 8]: 88.7 ng/mL | predicted mean AUC ([3]; 15-mg tablet, fasted state, full model bootstrap): 1380 ng·h/mL | AUC higher versus the tablet form ([3]; administered as a solution): 16% | Cmax lower versus the tablet form ([3]; administered as a solution): 18% | AUC lower relative to fasting administration ([3]; administered with a light meal): 10% | Cmax lower relative to fasting administration ([3]; administered with a light meal): 46% | AUC intercept, Estimate (RSE, %) ([3]; base model): –26.5 (28.8) ng·h/mL | AUC slope, Estimate (RSE, %) ([3]; base model, AUC as linear function of dose): 93.2 (1.50) ng·h/mL/mg | Cmax slope, Estimate (RSE, %) ([3]; base model, Cmax as linear function of dose): 16.2 (2.20) ng/mL/mg | relationship of AUC and Cmax to dose ([3]; dose range 0.5 to 300 mg, healthy subjects): dose‐proportional | AUC intercept, Estimate (RSE, %) ([3]; full model): –33.7 (33.2) ng·h/mL | Solution covariate: fold change in AUC slope vs tablet, Estimate (RSE, %) ([3]; full model): 1.16 (6.35) | Solution covariate: fold change in Cmax slope vs tablet, Estimate (RSE, %) ([3]; full model): 0.821 (7.08) | Suspension covariate: fold change in AUC slope vs tablet, Estimate (RSE, %) ([3]; full model): 1.04 (3.44) | Suspension covariate: fold change in Cmax slope vs tablet, Estimate (RSE, %) ([3]; full model): 0.897 (4.77) | effect of suspension formulation on AUC or Cmax relative to tablet ([3]; full model): did not have a significant effect | AUC slope, Estimate (RSE, %) ([3]; full model, tablet, fasted): 94.1 (1.76) ng·h/mL/mg | Cmax slope, Estimate (RSE, %) ([3]; full model, tablet, fasted): 17.7 (1.92) ng/mL/mg | decrease in AUC compared with wild-type UGT1A9 (UGT1A9 [6]; UGT1A9-2152 heterozygous and UGT1A9*1b heterozygous variants combined): 7.3% | combined effect on AUC (fold vs wild type) (UGT1A9 [6]; UGT1A9-2152 heterozygous and UGT1A9*1b heterozygous variants, 0.988 × 0.938): 0.927 | Predicted mean (90% CI) ertugliflozin AUC (UGT1A9 [6]; 5 mg tablet): 436 ng·h/mL | Predicted mean (90% CI) ertugliflozin AUC (UGT1A9 [6]; 15 mg tablet): 1410 ng·h/mL | AUC intercept, Estimate (RSE, %) (UGT1A9 [6]; base model): –63.9 (16.3) ng·h/mL | AUC slope, Estimate (RSE, %) (UGT1A9 [6]; base model): 96.7 (1.89) ng·h/mL/mg | AUC intercept, Estimate (RSE, %) (UGT1A9 [6]; full model): –50.1 (22.8) ng·h/mL | effect of UGT1A9-2152 heterozygous variant on AUC (UGT1A9 [6]; full model, 95%CI included 1): did not have a significant effect | AUC slope, Estimate (RSE, %) (UGT1A9 [6]; full model, UGT1A9 wild-type subjects): 97.1 (3.25) ng·h/mL/mg
Compound: CCOc1ccc(Cc2cc([C@]34OC[C@](CO)(O3)[C@@H](O)[C@H](O)[C@H]4O)ccc2Cl)cc1 [ertugliflozin]
reduction in ertugliflozin AUC [2]: ~39% | effect of high-fat meal on ertugliflozin AUC ([4]; 15-mg commercial tablet): no meaningful effect | effect on ertugliflozin exposure of administration with food [4]: No clinically meaningful effect | share of ertugliflozin biotransformation accounted for by glucuronidation [4]: ~90% | administered dose recovered in urine and feces as unchanged ertugliflozin ([4]; mass-balance study in humans): ~35% | median time to maximum plasma concentrations (Tmax) ([4]; multiple doses, fed): 2.0 h | median time to maximum plasma concentrations (Tmax) ([4]; single doses, fasted): 1.0 h | share of glucuronide metabolite formation catalyzed by UGT1A9 (UGT1A9 [5]): 81% | clinical relevance of UGT1A9 genotype effect on ertugliflozin exposure (UGT1A9 [6]; healthy subjects): did not have any clinically meaningful effects | share of ertugliflozin glucuronidation by UGT2B7 and UGT2B4 (UGT2B7 and UGT2B4): 19% | increase in ertugliflozin AUC [7]: ~1.5 fold
